From PMC4876717 (ACS chemical neuroscience, 2015)

How the values were obtained:
FAAH [1] = conditions: read-out: IC50 to FAAH in vitro; cited from earlier work
[2] = system: triacylglycerol hydrolase (TGH); conditions: relative to FAAH; cited from earlier work
[3] = system: hydrolytic enzyme KIAA1363; conditions: relative to FAAH; cited from earlier work
[4] = cited from earlier work
[5] = Radiometabolite analysis in rat plasma and brain homogenate; assay type: in vivo, Sprague-Dawley rats; conditions: 15 min post-tracer injection
Outline: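 Sprague-Dawley rats (n = 3) given tracer iv (82 MBq, 1.1 nmol) and killed at 15 min. Plasma separated (15,000 g, 2 min, 4 °C) and deproteinised with equal volume acetonitrile. Brain homogenised in ice-cold acetonitrile/water 1:1 and centrifuged; supernatant recovery >90%. Supernatants run on radio-HPLC (C18, acetonitrile/0.05 M NH4OAc 2:8, 2 mL/min). Parent fraction = parent peak area/total peak area × 100, decay-corrected.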

[6] = Lipophilicity, n-octanol/PBS liquid-liquid partition; assay type: physicochemical; conditions: pH 7.4
Outline: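 Radiolabelled test compound (~150,000 cpm) shaken with n-octanol (3.0 g) and 0.1 M sodium phosphate-buffered saline pH 7.40 (3.0 g): vortexed 3 min at room temperature, centrifuged 3500 rpm 5 min. Weighed aliquots of each phase gamma-counted. Remaining organic layer repartitioned until logD values were consistent. LogD = log[(cpm/g octanol)/(cpm/g PBS)]. Triplicate.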

[7] = PET imaging in rats, brain uptake; assay type: in vivo, Sprague-Dawley rats
Outline: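 Male Sprague-Dawley rats (7 weeks, 210–230 g) under isoflurane (5% induction, 1–2% maintenance). Tail-vein catheter used to inject tracer (40–51 MBq, 0.7–1 nmol/200 μL). Scans: 90 min 3D list mode, 350–750 keV, binned 1 min × 4, 2 min × 8, […]. Filtered back-projection. ROIs on whole brain, cerebral cortex and cerebellum. Decay-corrected SUV from injected activity and body weight. n = 3.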

[8] = Whole body biodistribution in mice; assay type: in vivo, ddY mice; conditions: for Distribution of radioactivity, blood / Distribution of radioactivity, brain / Distribution of radioactivity, heart / Distribution of radioactivity, kidneys / Distribution of radioactivity, liver / Distribution of radioactivity, lungs / Distribution of radioactivity, muscle / Distribution of radioactivity, small intestine / Distribution of radioactivity, spleen / Distribution of radioactivity, testes: mean ± SD, n = 3
Outline: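 Male ddY mice (7 weeks, 34–36 g) given tracer in saline (2 MBq, 0.03 nmol/200 μL) via tail vein. Three mice killed at each time point: 1, 5, 15, 30 and 60 min. Blood, brain, heart, lung, liver, spleen, kidneys, small intestine with contents, muscle and testes removed and weighed. Tissues gamma-counted with decay correction. Uptake expressed as %ID/g wet tissue.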

[9] = Stability of formulated tracer; assay type: physicochemical; conditions: within 90 min after formulation in saline
FAAH [10] = molecular target: T1, FAAH (Rattus norvegicus, UniProt P97612); test: PET blocking study with URB597 in rats; assay type: in vivo, Sprague-Dawley rats; conditions: pretreatment with URB597 3 mg/kg, 30 min iv before injection
T1 sequence (P97612 1-579): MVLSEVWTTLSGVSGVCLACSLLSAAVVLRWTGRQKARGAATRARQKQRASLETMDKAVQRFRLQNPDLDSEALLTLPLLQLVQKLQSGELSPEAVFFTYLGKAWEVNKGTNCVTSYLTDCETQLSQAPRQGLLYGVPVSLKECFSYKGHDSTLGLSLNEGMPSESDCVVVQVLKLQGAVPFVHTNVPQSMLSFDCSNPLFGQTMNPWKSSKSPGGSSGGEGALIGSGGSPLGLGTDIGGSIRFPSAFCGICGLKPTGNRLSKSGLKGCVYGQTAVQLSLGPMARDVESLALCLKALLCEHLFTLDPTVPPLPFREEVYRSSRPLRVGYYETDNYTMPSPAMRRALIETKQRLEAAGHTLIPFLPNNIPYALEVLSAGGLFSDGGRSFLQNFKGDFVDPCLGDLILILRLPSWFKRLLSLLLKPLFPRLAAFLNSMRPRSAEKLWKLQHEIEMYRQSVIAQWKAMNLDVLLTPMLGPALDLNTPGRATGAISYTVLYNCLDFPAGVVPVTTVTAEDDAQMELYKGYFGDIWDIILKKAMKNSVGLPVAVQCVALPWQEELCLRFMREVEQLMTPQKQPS
Outline: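 Blocking arm of the rat brain PET, run in male Sprague-Dawley rats under isoflurane. Unlabelled FAAH inhibitor (3.0 mg/kg, in 300 μL saline with 10% ethanol and 5% Tween 80) given 30 min before the tracer (40–51 MBq, 0.7–1 nmol iv). Dynamic 90 min list-mode scan. Regional brain uptake taken as decay-corrected SUV and compared with baseline. Three rats per condition.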

PgP/Bcrp = test: PET imaging in wild-type and PgP/Bcrp knockout mice; assay type: in vivo
Outline: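 Male […] mice, wild-type and Abcb1a/1b−/−Abcg2−/− (17–18 weeks), set up in the scanner as for the rat scans. Tracer (18 MBq, 0.12 nmol/100 μL) injected via tail-vein line. Dynamic 3D list-mode acquisition for 60 min (1 min × 4, 2 min × 8, 5 min × 8). Regional time-activity curves taken as SUV, processed as for rats. Three mice per genotype.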

COc1ccccc1CCCCCCC(=O)c1ncc(-c2ccccn2)o1 [MPPO, 7-(2-methoxyphenyl)-1-(5-(pyridin-2-yl)oxazol-2-yl)heptan-1-one]
IC50 (FAAH [1]): 10 nM
selectivity over triacylglycerol hydrolase (TGH) [2]: greater than 500 fold
selectivity over hydrolytic enzyme KIAA1363 [3]: > 10^5 fold

O=[11C](NC1CCCCC1)Oc1ccc(O)c(-c2ccccc2)c1 [[^11C]CURB]
logD7.4 [4]: 2.8

O=C(Nc1cccnn1)N1CCC(=Cc2cccc(Oc3ccc(C(F)(F)F)cn3)c2)CC1 [[^11C]PF-04457845]
logD7.4 [4]: 3.48

[11CH3]Oc1ccccc1CCCCCCC(=O)c1ncc(-c2ccccn2)o1 [[^11C]MPPO, 7-(2-[^11C]methoxyphenyl)-1-(5-(pyridin-2-yl)oxazol-2-yl)heptan-1-one]
metabolism (radioactivity associated with hydrophilic metabolites) ([5]; rat brain homogenates): 75%
metabolism (radioactivity associated with hydrophilic metabolites) ([5]; rat plasma): 90%
logD [6]: 3.43
time of peak radioactivity in brain tissues ([7]; rat brain PET, after injection): 1.5 min
highest (peak) radioactivity in cerebellar nuclei ([7]; rat brain PET, baseline): 0.87 SUV
brain washout, 5 min/60 min ratio ([7]; rat whole brain PET): 5.1
maximum uptake in whole brain ([7]; rat whole brain PET): 0.65 SUV
brain uptake ([8]; mice biodistribution): 0.8 SUV
Distribution of radioactivity, blood ([8]; mice, 1 min after injection): 1.83 ± 0.15 %ID/g
Distribution of radioactivity, brain ([8]; mice, 1 min after injection): 1.87 ± 0.20 %ID/g
Distribution of radioactivity, heart ([8]; mice, 1 min after injection): 6.89 ± 0.60 %ID/g
Distribution of radioactivity, kidneys ([8]; mice, 1 min after injection): 12.64 ± 0.56 %ID/g
Distribution of radioactivity, liver ([8]; mice, 1 min after injection): 9.78 ± 1.10 %ID/g
Distribution of radioactivity, lungs ([8]; mice, 1 min after injection): 17.47 ± 3.88 %ID/g
Distribution of radioactivity, muscle ([8]; mice, 1 min after injection): 1.78 ±0.16 %ID/g
Distribution of radioactivity, small intestine ([8]; mice, 1 min after injection): 3.08 ± 0.29 %ID/g
Distribution of radioactivity, spleen ([8]; mice, 1 min after injection): 2.28 ± 0.50 %ID/g
Distribution of radioactivity, testes ([8]; mice, 1 min after injection): 0.44 ± 0.05 %ID/g
Distribution of radioactivity, blood ([8]; mice, 5 min after injection): 0.75 ± 0.07 %ID/g
Distribution of radioactivity, brain ([8]; mice, 5 min after injection): 2.27 ± 0.16 %ID/g
Distribution of radioactivity, heart ([8]; mice, 5 min after injection): 1.65 ± 0.07 %ID/g
Distribution of radioactivity, kidneys ([8]; mice, 5 min after injection): 17.17 ± 1.67 %ID/g
Distribution of radioactivity, liver ([8]; mice, 5 min after injection): 18.61 ± 2.31 %ID/g
Distribution of radioactivity, lungs ([8]; mice, 5 min after injection): 4.88 ± 0.41 %ID/g
Distribution of radioactivity, muscle ([8]; mice, 5 min after injection): 1.03 ± 0.09 %ID/g
Distribution of radioactivity, small intestine ([8]; mice, 5 min after injection): 7.22 ± 0.89 %ID/g
Distribution of radioactivity, spleen ([8]; mice, 5 min after injection): 1.29 ± 0.22 %ID/g
Distribution of radioactivity, testes ([8]; mice, 5 min after injection): 0.67 ± 0.02 %ID/g
Distribution of radioactivity, blood ([8]; mice, 15 min after injection): 0.38 ± 0.03 %ID/g
Distribution of radioactivity, brain ([8]; mice, 15 min after injection): 1.81 ± 0.09 %ID/g
Distribution of radioactivity, heart ([8]; mice, 15 min after injection): 0.55 ± 0.01 %ID/g
Distribution of radioactivity, kidneys ([8]; mice, 15 min after injection): 13.70 ± 0.69 %ID/g
Distribution of radioactivity, liver ([8]; mice, 15 min after injection): 20.05 ± 1.43 %ID/g
Distribution of radioactivity, lungs ([8]; mice, 15 min after injection): 1.20 ± 0.04 %ID/g
Distribution of radioactivity, muscle ([8]; mice, 15 min after injection): 0.58 ± 0.17 %ID/g
Distribution of radioactivity, small intestine ([8]; mice, 15 min after injection): 18.54 ± 4.00 %ID/g
Distribution of radioactivity, spleen ([8]; mice, 15 min after injection): 0.60 ± 0.03 %ID/g
Distribution of radioactivity, testes ([8]; mice, 15 min after injection): 0.59 ± 0.00 %ID/g
Distribution of radioactivity, blood ([8]; mice, 30 min after injection): 0.34 ± 0.05 %ID/g
Distribution of radioactivity, brain ([8]; mice, 30 min after injection): 1.40 ± 0.15 %ID/g
Distribution of radioactivity, heart ([8]; mice, 30 min after injection): 0.51 ± 0.03 %ID/g
Distribution of radioactivity, kidneys ([8]; mice, 30 min after injection): 9.55 ± 0.65 %ID/g
Distribution of radioactivity, liver ([8]; mice, 30 min after injection): 17.47 ± 1.10 %ID/g
Distribution of radioactivity, lungs ([8]; mice, 30 min after injection): 1.19 ± 0.18 %ID/g
Distribution of radioactivity, muscle ([8]; mice, 30 min after injection): 0.50 ± 0.17 %ID/g
Distribution of radioactivity, spleen ([8]; mice, 30 min after injection): 0.49 ± 0.03 %ID/g
Distribution of radioactivity, testes ([8]; mice, 30 min after injection): 0.48 ± 0.02 %ID/g
Distribution of radioactivity, heart ([8]; mice, 60 min after injection): 0.32 ± 0.03 %ID/g
Distribution of radioactivity, kidneys ([8]; mice, 60 min after injection): 6.20 ± 0.70 %ID/g
Distribution of radioactivity, liver ([8]; mice, 60 min after injection): 13.69 ±0.63 %ID/g
Distribution of radioactivity, lungs ([8]; mice, 60 min after injection): 0.64 ± 0.08 %ID/g
Distribution of radioactivity, muscle ([8]; mice, 60 min after injection): 0.24 ± 0.04 %ID/g
Distribution of radioactivity, small intestine ([8]; mice, 60 min after injection): 13.75 ±3.44 %ID/g
Distribution of radioactivity, spleen ([8]; mice, 60 min after injection): 0.37 ±0.01 %ID/g
Distribution of radioactivity, testes ([8]; mice, 60 min after injection): 0.30 ± 0.03 %ID/g
blood clearance, 1 min/60 min ratio ([8]; mice, blood radioactivity): 6.1
brain washout, 5 min/60 min ratio ([8]; mice, brain radioactivity): 2.6
radiolysis after formulation [9]: no radiolysis was observed
specificity to FAAH in rat brains (FAAH [10]): modest
peak brain uptake, cerebellum (PgP/Bcrp; PgP/Bcrp KO mice): 1.04 SUV
ratio of KO/WT in AUC, cerebellum (PgP/Bcrp; PgP/Bcrp KO vs wild type mice): 1.2
ratio of KO/WT in AUC, cerebral cortex (PgP/Bcrp; PgP/Bcrp KO vs wild type mice): 1.2
substrate for Pgp/Bcrp (PgP/Bcrp; mice, blood-brain barrier): not likely a substrate for Pgp/Bcrp
peak brain uptake, cerebellum (PgP/Bcrp; wild type mice): 0.78 SUV
peak brain uptake, cerebral cortex (PgP/Bcrp; wild type mice): 0.74 SUV
